Assay results from ChEMBL document CHEMBL1146513, “Discorhabdins I and L, cytotoxic alkaloids from the sponge Latrunculia brevis” (J Nat Prod, 2004).
Calls of active or inactive are those of the source. No cut-off for these calls is given here.

What was measured:
LNCaP = assay: Cytotoxicity against human LNCAP cells by SRB assay; format: functional, cell-based
Summary of the method: (§1)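 Sulforhodamine B colorimetric staining quantifies cell growth and viability. Compounds were run in vitro against a 14-line tumour panel covering prostate, ovary, breast, melanoma, endothelial, NSCLC, leukaemia, pancreas and colon lines, with values reported as GI50.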

SK-OV-3 = assay: Cytotoxicity against human SKOV3 cells by SRB assay; format: functional, cell-based; summary of the method: as §1
K562 = assay: Cytotoxicity against human K562 cells by SRB assay; format: functional, cell-based; summary of the method: as §1
A549 = assay: Cytotoxicity against human A549 cells by SRB assay; format: functional, cell-based; summary of the method: as §1
SK-MEL-28 = assay: Cytotoxicity against human SK-MEL-28 cells by SRB assay; format: functional, cell-based; summary of the method: as §1
LoVo [1] = assay: Cytotoxicity against human doxorubicin-resistant LoVo cells by SRB assay; format: functional, cell-based; summary of the method: as §1
LoVo [2] = assay: Cytotoxicity against human LoVo cells by SRB assay; format: functional, cell-based; summary of the method: as §1
DU-145 = assay: Cytotoxicity against human DU145 cells by SRB assay; format: functional, cell-based; summary of the method: as §1
IGROV = assay: Cytotoxicity against human IGROV cells by SRB assay; format: functional, cell-based; summary of the method: as §1
IGROV-ET = assay: Cytotoxicity against human IGROV-ET cells by SRB assay; format: functional, cell-based; summary of the method: as §1
PANC-1 = assay: Cytotoxicity against human PANC1 cells by SRB assay; format: functional, cell-based; summary of the method: as §1
HT-29 = assay: Cytotoxicity against human HT-29 cells by SRB assay; format: functional; summary of the method: as §1
[3] = Cytotoxicity against human HMEC1 cells by SRB assay; format: cell-based; details: hmec-1; summary of the method: as §1
SK-BR-3 = assay: Cytotoxicity against human SKBR3 cells by SRB assay; format: functional, cell-based; summary of the method: as §1

Compound | Activity (LNCaP) | Activity (SK-OV-3) | Activity (K562) | Activity (A549) | Activity (SK-MEL-28) | Activity (LoVo [1]) | Activity (LoVo [2]) | Activity (DU-145) | Activity (IGROV) | Activity (IGROV-ET) | Activity (PANC-1) | GI50 (HT-29) [µM] | Activity [3] | Activity (SK-BR-3)
O=C1C=C[C@@]23C[C@@H](NC4=C2C2=NCCc5c[nH]c(c52)C4=O)SC3=C1 [1-DEBROMODISCORHABDIN B] | Active | Active | Active | Active | Active | Active | Active | Active | Active | Active | Active | 0.35 | Active | Active
O=C([O-])C(F)(F)F.O=C1C2=C3C4=[N+](CCc5c[nH]c1c54)[C@@H]1C(=O)C=C4S[C@@H](C[C@@]43[C@H]1O)N2 [DISCORHABDIN L] | Active | Active | Active | Active | Active | Active | Active | Active | Active | Active | Active | 0.12 | Active | Active
